# Laboratory results: ChEMBL document CHEMBL1629494, “New amino acid esters of salicylanilides active against MDR-TB and other microbes” (Eur J Med Chem, 2010)
# Legend:
# Aspergillus fumigatus [1] = experiment: Antifungal activity against Aspergillus fumigatus 231 after 48 hrs by broth microdilution method; format: functional; details: Aspergillus fumigatus, 231, 48 h
# Staphylococcus aureus [2] = experiment: Antibacterial activity against methicillin-resistant Staphylococcus aureus H5996/08 after 48 hrs by broth microdilution method; format: functional; details: H5996/08, 48 h
# Procedure, shortened: (§1)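 Broth microdilution following […], with twofold compound dilutions in Mueller-Hinton bouillon. Incubated 24 and 48 h at 35 °C in the dark in a humid atmosphere. MIC (IC80) was taken as ≥80% growth reduction versus control, read visually and photometrically.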
# Mycobacterium avium [3] = experiment: Antimycobacterial activity against multidrug-resistant Mycobacterium avium 330/88 after 21 days by micromethod; format: functional; details: 330/88, 504 h
# Procedure, shortened: (§2)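 Micromethod in Sula semisynthetic medium, with compounds added as DMSO solutions at 1000, 500, 250, 125, 62, 32, 16, 8, 4, 2, 1, 0.5, 0.25. Inoculum dilutions: H37Rv 10^-3; M. avium 330/88 10^-5; M. kansasii 235/80 10^-4; M. kansasii 6509/96 10^-5. Incubated at 37 °C, read at 14 and 21 days, and at 7 days for M. kansasii. MIC was the lowest concentration inhibiting growth.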
# Klebsiella pneumoniae [4] = experiment: Antibacterial activity against Klebsiella pneumoniae D11750/08 after 48 hrs by broth microdilution method; format: functional; details: D11750/08, 48 h; procedure, shortened: as §1
# Mycobacterium kansasii [5] = experiment: Antimycobacterial activity against Mycobacterium kansasii 6509/96 after 21 days by micromethod; format: functional; details: 6509/96, 504 h; procedure, shortened: as §2
# [6] = system: Mycobacterium tuberculosis; experiment: Antimycobacterial activity against drug-sensitive Mycobacterium tuberculosis; format: functional
# Enterococcus sp. [7] = experiment: Antibacterial activity against Enterococcus sp. J14365/08 after 24 hrs by broth microdilution method; format: functional; details: J14365/08, 24 h; procedure, shortened: as §1
# Trichosporon beigelii [8] = experiment: Antifungal activity against Trichosporon beigelii 1188 after 24 hrs by broth microdilution method; format: functional; details: Trichosporon beigelii, 1188, 24 h
# Nakaseomyces glabratus [9] = experiment: Antifungal activity against Candida glabrata 20/I after 24 hrs by broth microdilution method; format: functional
# Escherichia coli [10] = experiment: Antibacterial activity against Escherichia coli CCM 4517 after 24 hrs by broth microdilution method; format: functional; details: CCM 4517, 24 h; procedure, shortened: as §1
# Lichtheimia corymbifera [11] = experiment: Antifungal activity against Absidia corymbifera 272 after 48 hrs by broth microdilution method; format: functional; details: Lichtheimia corymbifera, 272, 48 h
# Mycobacterium kansasii [12] = experiment: Antimycobacterial activity against Mycobacterium kansasii 235/80 after 21 days by micromethod; format: functional; details: 235/80, 504 h; procedure, shortened: as §2
# [13] = system: Staphylococcus epidermidis; experiment: Antibacterial activity against Staphylococcus epidermidis H6966/08 after 24 hrs by broth microdilution method; format: functional; details: H6966/08, 24 h; procedure, shortened: as §1
# [14] = system: Mycobacterium tuberculosis; experiment: Antimycobacterial activity against Mycobacterium tuberculosis H37Rv 331/88 after 21 days by micromethod; format: functional; details: H37Rv 331/88, 504 h; procedure, shortened: as §2
# Candida tropicalis [15] = experiment: Antifungal activity against Candida tropicalis 156 after 24 hrs by broth microdilution method; format: functional; details: Candida tropicalis, 156, 24 h
# Trichosporon beigelii [16] = experiment: Antifungal activity against Trichosporon beigelii 1188 after 48 hrs by broth microdilution method; format: functional; details: Trichosporon beigelii, 1188, 48 h
# Candida tropicalis [17] = experiment: Antifungal activity against Candida tropicalis 156 after 48 hrs by broth microdilution method; format: functional; details: Candida tropicalis, 156, 48 h
# Staphylococcus aureus [18] = experiment: Antibacterial activity against methicillin-resistant Staphylococcus aureus H5996/08 after 24 hrs by broth microdilution method; format: functional; details: H5996/08, 24 h; procedure, shortened: as §1
# Mycobacterium kansasii [19] = experiment: Antimycobacterial activity against Mycobacterium kansasii 235/80 after 14 days by micromethod; format: functional; details: 235/80, 336 h; procedure, shortened: as §2
# Mycobacterium kansasii [20] = experiment: Antimycobacterial activity against Mycobacterium kansasii; format: functional
# Pichia kudriavzevii [21] = experiment: Antifungal activity against Candida krusei E28 after 48 hrs by broth microdilution method; format: functional; details: E28, 48 h
# [22] = system: Trichophyton mentagrophytes; experiment: Antifungal activity against Trichophyton mentagrophytes after 24 hrs by broth microdilution method; format: functional
# Klebsiella pneumoniae [23] = experiment: Antibacterial activity against Klebsiella pneumoniae D11750/08 after 24 hrs by broth microdilution method; format: functional; details: D11750/08, 24 h; procedure, shortened: as §1
# [24] = system: Mycobacterium tuberculosis; experiment: Antimycobacterial activity against Mycobacterium tuberculosis H37Rv 331/88 after 14 days by micromethod; format: functional; details: H37Rv 331/88, 336 h; procedure, shortened: as §2
# Mycobacterium avium [25] = experiment: Antimycobacterial activity against Mycobacterium avium; format: functional
# Aspergillus fumigatus [26] = experiment: Antifungal activity against Aspergillus fumigatus 231 after 24 hrs by broth microdilution method; format: functional; details: Aspergillus fumigatus, 231, 24 h
# Staphylococcus aureus [27] = experiment: Antibacterial activity against Staphylococcus aureus CCM 4516/08 after 24 hrs by broth microdilution method; format: functional; details: CCM 4516/08, 24 h; procedure, shortened: as §1
# Candida albicans [28] = experiment: Antifungal activity against Candida albicans ATCC 44859 after 48 hrs by broth microdilution method; format: functional; details: ATCC 44859, 48 h
# Enterococcus sp. [29] = experiment: Antibacterial activity against Enterococcus sp. J14365/08 after 48 hrs by broth microdilution method; format: functional; details: J14365/08, 48 h; procedure, shortened: as §1
# Mycobacterium avium [30] = experiment: Antimycobacterial activity against multidrug-resistant Mycobacterium avium 330/88 after 14 days by micromethod; format: functional; details: 330/88, 336 h; procedure, shortened: as §2
# Escherichia coli [31] = experiment: Antibacterial activity against Escherichia coli CCM 4517 after 48 hrs by broth microdilution method; format: functional; details: CCM 4517, 48 h; procedure, shortened: as §1
# Pichia kudriavzevii [32] = experiment: Antifungal activity against Candida krusei E28 after 24 hrs by broth microdilution method; format: functional; details: E28, 24 h
# Lichtheimia corymbifera [33] = experiment: Antifungal activity against Absidia corymbifera 272 after 24 hrs by broth microdilution method; format: functional; details: Lichtheimia corymbifera, 272, 24 h
# Mycobacterium kansasii [34] = experiment: Antimycobacterial activity against Mycobacterium kansasii 6509/96 after 7 days by micromethod; format: functional; details: 6509/96, 168 h; procedure, shortened: as §2
# [35] = system: Staphylococcus epidermidis; experiment: Antibacterial activity against Staphylococcus epidermidis H6966/08 after 48 hrs by broth microdilution method; format: functional; details: H6966/08, 48 h; procedure, shortened: as §1
# Candida albicans [36] = experiment: Antifungal activity against Candida albicans ATCC 44859 after 24 hrs by broth microdilution method; format: functional; details: ATCC 44859, 24 h
# [37] = system: Trichophyton mentagrophytes; experiment: Antifungal activity against Trichophyton mentagrophytes after 48 hrs by broth microdilution method; format: functional
# Mycobacterium kansasii [38] = experiment: Antimycobacterial activity against Mycobacterium kansasii 6509/96 after 14 days by micromethod; format: functional; details: 6509/96, 336 h; procedure, shortened: as §2
# Mycobacterium kansasii [39] = experiment: Antimycobacterial activity against Mycobacterium kansasii 235/80 after 7 days by micromethod; format: functional; details: 235/80, 168 h; procedure, shortened: as §2
# Nakaseomyces glabratus [40] = experiment: Antifungal activity against Candida glabrata 20/I after 48 hrs by broth microdilution method; format: functional
# Staphylococcus aureus [41] = experiment: Antibacterial activity against Staphylococcus aureus CCM 4516/08 after 48 hrs by broth microdilution method; format: functional; details: CCM 4516/08, 48 h; procedure, shortened: as §1
# [42] = Selectivity index, ratio of IC50 for human PBMC to MIC for Mycobacterium tuberculosis H37Rv 331/88 after 14 days; format: functional
# Procedure, shortened: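 SI = PBMC IC50 (MTT cytotoxicity) divided by the MIC against the named M. tuberculosis strain. MIC taken after 14 days of incubation at 37 °C by the micromethod.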
# PBMC = experiment: Cytotoxicity against human PBMC after 24 hrs by MTT assay; format: cell-based
# Procedure, shortened: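 Human peripheral blood mononuclear cells in RPMI-1640 with 10% fetal calf serum, 2 mM L-glutamine and gentamicin, 37 °C, 5% CO2. Seeded at 1.5–2.0 × 10⁵ cells/well. After 24 h, treated overnight in serum-free medium. Viability by MTT (2 mg/mL, 4 h); formazan dissolved in DMSO; OD540 minus OD620. Cytotoxicity % = [1 − OD treated/OD control] × 100; IC50 from dose-response curves. Four parallels, two independent experiments.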
# [43] = Lipophilicity, log P of the compound; format: physicochemical; details: octanol/water
compound,measurement,setting,value
CC(=O)N[C@@H](Cc1ccccc1)C(=O)Oc1cc(Cl)ccc1C(=O)Nc1ccc(Cl)c(Cl)c1,MIC,Aspergillus fumigatus [1],> 125 µM
same,MIC,Staphylococcus aureus [2],> 125 µM
same,MIC,Mycobacterium avium [3],16 µM
same,MIC,Klebsiella pneumoniae [4],> 125 µM
same,MIC,Mycobacterium kansasii [5],4 µM
same,MIC,[6],1 µM
same,MIC,Enterococcus sp. [7],125 µM
same,MIC,Trichosporon beigelii [8],125 µM
same,MIC,Nakaseomyces glabratus [9],> 125 µM
same,MIC,Escherichia coli [10],125 µM
same,MIC,Lichtheimia corymbifera [11],> 125 µM
same,MIC,Mycobacterium kansasii [12],4 µM
same,MIC,[13],125 µM
same,MIC,[14],2 µM
same,MIC,Candida tropicalis [15],125 µM
same,MIC,Trichosporon beigelii [16],> 125 µM
same,MIC,Candida tropicalis [17],> 125 µM
same,MIC,Staphylococcus aureus [18],125 µM
same,MIC,Mycobacterium kansasii [19],4 µM
same,MIC,Mycobacterium kansasii [20],1 µM
same,MIC,Pichia kudriavzevii [21],> 125 µM
same,MIC,[22],62.5 µM
same,MIC,Klebsiella pneumoniae [23],> 125 µM
same,MIC,[24],2 µM
same,MIC,Mycobacterium avium [25],1 µM
same,MIC,Aspergillus fumigatus [26],125 µM
same,MIC,Staphylococcus aureus [27],125 µM
same,MIC,Candida albicans [28],> 125 µM
same,MIC,Enterococcus sp. [29],> 125 µM
same,MIC,Mycobacterium avium [30],8 µM
same,MIC,Escherichia coli [31],> 125 µM
same,MIC,Pichia kudriavzevii [32],> 125 µM
same,MIC,Lichtheimia corymbifera [33],125 µM
same,MIC,Mycobacterium kansasii [34],1 µM
same,MIC,[35],> 125 µM
same,MIC,Candida albicans [36],125 µM
same,MIC,[37],> 125 µM
same,MIC,Mycobacterium kansasii [38],2 µM
same,MIC,Mycobacterium kansasii [39],4 µM
same,MIC,Nakaseomyces glabratus [40],> 125 µM
same,MIC,Staphylococcus aureus [41],> 125 µM
CC(=O)N[C@@H](Cc1ccccc1)C(=O)Oc1ccc(Cl)cc1C(=O)Nc1ccc(C(F)(F)F)cc1,MIC,Aspergillus fumigatus [1],> 125 µM
same,MIC,Staphylococcus aureus [2],7.81 µM
same,MIC,Mycobacterium avium [3],4 µM
same,MIC,Klebsiella pneumoniae [4],> 125 µM
same,MIC,Mycobacterium kansasii [5],2 µM
same,MIC,[6],1 µM
same,MIC,Enterococcus sp. [7],31.2 µM
same,MIC,Trichosporon beigelii [8],125 µM
same,MIC,Nakaseomyces glabratus [9],> 125 µM
same,MIC,Escherichia coli [10],> 125 µM
same,Selectivity Index,[42],48.8
same,MIC,Lichtheimia corymbifera [11],> 125 µM
same,MIC,Mycobacterium kansasii [12],2 µM
same,MIC,[13],0.98 µM
same,MIC,[14],0.5 µM
same,IC50,PBMC,12.2 µM
same,MIC,Candida tropicalis [15],> 125 µM
same,MIC,Trichosporon beigelii [16],> 125 µM
same,MIC,Candida tropicalis [17],> 125 µM
same,MIC,Staphylococcus aureus [18],0.98 µM
same,MIC,Mycobacterium kansasii [19],1 µM
same,MIC,Mycobacterium kansasii [20],1 µM
same,MIC,Pichia kudriavzevii [21],> 125 µM
same,MIC,[22],62.5 µM
same,MIC,Klebsiella pneumoniae [23],> 125 µM
same,MIC,[24],0.25 µM
same,MIC,Mycobacterium avium [25],1 µM
same,MIC,Aspergillus fumigatus [26],125 µM
same,MIC,Staphylococcus aureus [27],0.98 µM
same,MIC,Candida albicans [28],> 125 µM
same,MIC,Enterococcus sp. [29],> 125 µM
same,MIC,Mycobacterium avium [30],4 µM
same,MIC,Escherichia coli [31],> 125 µM
same,MIC,Pichia kudriavzevii [32],125 µM
same,logP,[43],4.92
same,MIC,Lichtheimia corymbifera [33],> 125 µM
same,MIC,Mycobacterium kansasii [34],1 µM
same,MIC,[35],3.9 µM
same,MIC,Candida albicans [36],> 125 µM
same,MIC,[37],> 125 µM
same,MIC,Mycobacterium kansasii [38],2 µM
same,MIC,Mycobacterium kansasii [39],0.5 µM
same,MIC,Nakaseomyces glabratus [40],> 125 µM
same,MIC,Staphylococcus aureus [41],1.95 µM
